Active and inactive are the calls of the source. No cut-off for these calls is given here.

The first series has as its system Mus musculus. Kind of series: Antinociceptive activity in Kunming mouse assessed as increase in latency to withdrawal by measuring AUC at 10 mg/kg, sc measured up to 45 mins post dose by tail-flick test. It is filed as functional, organism-based. More on the design: dose 10 mg/kg, time < 0.75 hr. In a few lines: (§1)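 Mouse tail-flick test. A single fixed dose was given, either 20 nmol/kg i.c.v. or 10 mg/kg s.c. Antinociception was followed as a time course, and the area under the effect-time curve (A.U.C) was calculated.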
For the compound `NC(=O)[C@H](Cc1ccccc1)NC(=O)[C@H](Cc1c[nH]c2ccccc12)NC(=O)[C@@H]1CCCN1C(=O)[C@@H](N)Cc1ccc(O)cc1`, the AUC amounted to 693.
As to `C[C@@H](NC(=O)[C@H](Cc1ccc(O)cc1)NC(=N)N)C(=O)NCC(=O)N[C@@H](Cc1c[nH]c2ccccc12)C(=O)N[C@@H](Cc1ccc(Cl)cc1)C(N)=O`, the AUC is 1400.
The same measure, in the same setting: under `C[C@@H](NC(=O)[C@@H](N)Cc1ccc(O)cc1)C(=O)NCC(=O)N[C@@H](Cc1c[nH]c2ccccc12)C(=O)N[C@@H](Cc1ccc(Cl)cc1)C(N)=O` stands 570; under `C[C@@H](NC(=O)[C@@H](N)Cc1ccc(O)cc1)C(=O)NCC(=O)N[C@@H](Cc1c[nH]c2ccccc12)C(=O)N[C@@H](Cc1ccccc1)C(N)=O`, 304.
On the same count and under the same terms, under `C[C@@H](NC(=O)[C@H](Cc1ccc(O)cc1)NC(=N)N)C(=O)NCC(=O)N[C@@H](Cc1c[nH]c2ccccc12)C(=O)N[C@@H](Cc1ccccc1)C(N)=O` stands 631.

The test system of another series is Mus musculus. Kind of series: Antinociceptive activity in Kunming mouse assessed as increase in latency to withdrawal at 10 mg/kg, sc measured up to 5 to 45 mins post dose in presence of opioid antagonist naloxone by tail-flick test. The format is functional, organism-based. In general terms: In hot-plate and tail-flick tests a longer latency is read as antinociception.
As to `C[C@@H](NC(=O)[C@H](Cc1ccc(O)cc1)NC(=N)N)C(=O)NCC(=O)N[C@@H](Cc1c[nH]c2ccccc12)C(=O)N[C@@H](Cc1ccc(Cl)cc1)C(N)=O`, the outcome was inactive.

The target of a further series is Delta-type opioid receptor (Rattus norvegicus, UniProt P33533). Kind of series: Displacement of [3H]-DPDPE from delta opioid receptor in Wistar rat brain membranes preincubated for 3 hrs measured after 1 hr by scintillation counting method. It is filed as cell membranes, Membrane. In short, it runs like this: (§2)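 Opioid receptor binding done on rat brain membranes. Affinity values are given as mean ± SEM of 8-12 measurements.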
Sequence of Delta-type opioid receptor (P33533 whole entry): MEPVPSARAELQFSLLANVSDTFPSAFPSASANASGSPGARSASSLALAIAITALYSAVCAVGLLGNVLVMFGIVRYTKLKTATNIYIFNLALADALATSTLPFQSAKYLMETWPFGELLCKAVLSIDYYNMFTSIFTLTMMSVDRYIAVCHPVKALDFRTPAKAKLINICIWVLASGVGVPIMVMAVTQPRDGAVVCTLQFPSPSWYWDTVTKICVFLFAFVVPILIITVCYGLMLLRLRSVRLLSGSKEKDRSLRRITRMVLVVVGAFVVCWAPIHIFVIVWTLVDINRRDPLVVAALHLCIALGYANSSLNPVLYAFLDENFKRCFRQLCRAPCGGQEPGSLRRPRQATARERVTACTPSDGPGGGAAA
(Loss of bound radioactivity is the signal in a displacement assay; it reports binding, not function.)
By Ki is commonly meant a dissociation constant, usually derived from enzyme kinetics or from competition with a known ligand. Low readings indicate tighter binding, high ones weaker binding. As for `C[C@@H](NC(=O)[C@H](Cc1ccc(O)cc1)NC(=N)N)C(=O)NCC(=O)N[C@@H](Cc1c[nH]c2ccccc12)C(=O)N[C@@H](Cc1ccc(Cl)cc1)C(N)=O`, the Ki was 2030 nM.
On the same count and under the same terms, as for `C[C@@H](NC(=O)[C@@H](N)Cc1ccc(O)cc1)C(=O)NCC(=O)N[C@@H](Cc1c[nH]c2ccccc12)C(=O)N[C@@H](Cc1ccc(Cl)cc1)C(N)=O`, the figure is 4060 nM; as for `C[C@@H](NC(=O)[C@@H](N)Cc1ccc(O)cc1)C(=O)NCC(=O)N[C@@H](Cc1c[nH]c2ccccc12)C(=O)N[C@@H](Cc1ccccc1)C(N)=O`, 4050 nM; as for `C[C@@H](NC(=O)[C@H](Cc1ccc(O)cc1)NC(=N)N)C(=O)NCC(=O)N[C@@H](Cc1c[nH]c2ccccc12)C(=O)N[C@@H](Cc1ccccc1)C(N)=O`, 3870 nM.

Tested on in a further series: not listed separately
Put plainly: Half life in Kunming mouse 15% brain homogenate at 500 uM by RP-HPLC analysis. It is filed as ADME, tissue-based. In a few lines:
(§3)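 Peptide stability was measured by incubation in 15% mouse brain homogenate or in mouse plasma, and the half-life was determined for each matrix.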
For orientation: half-life means how long it takes for the measured level to halve. Read a low half-life as rapid decline. Take `C[C@@H](NC(=O)[C@H](Cc1ccc(O)cc1)NC(=N)N)C(=O)NCC(=O)N[C@@H](Cc1c[nH]c2ccccc12)C(=O)N[C@@H](Cc1ccc(Cl)cc1)C(N)=O`: the half-life at 500 µM is 7.25 h.
On to `C[C@@H](NC(=O)[C@@H](N)Cc1ccc(O)cc1)C(=O)NCC(=O)N[C@@H](Cc1c[nH]c2ccccc12)C(=O)N[C@@H](Cc1ccc(Cl)cc1)C(N)=O`, for which the half-life at 500 µM was 4.2 h. This half-life at 500 µM is about 1.7-fold lower than that of the compound before.
The same measure, in the same setting: under `C[C@@H](NC(=O)[C@@H](N)Cc1ccc(O)cc1)C(=O)NCC(=O)N[C@@H](Cc1c[nH]c2ccccc12)C(=O)N[C@@H](Cc1ccccc1)C(N)=O` stands 3.66 h; under `C[C@@H](NC(=O)[C@H](Cc1ccc(O)cc1)NC(=N)N)C(=O)NCC(=O)N[C@@H](Cc1c[nH]c2ccccc12)C(=O)N[C@@H](Cc1ccccc1)C(N)=O`, 7.4 h.

In another series the test system is Mus musculus. Put plainly: Antinociceptive activity in Kunming mouse assessed as increase in latency to withdrawal by measuring AUC at 20 nmol/kg, i.c.v measured up to 45 mins post dose by tail-flick test. The format is functional, organism-based. More on the design: dose 20 nmol/kg, time < 0.75 hr. In a few lines: as §1
For the compound `NC(=O)[C@H](Cc1ccccc1)NC(=O)[C@H](Cc1c[nH]c2ccccc12)NC(=O)[C@@H]1CCCN1C(=O)[C@@H](N)Cc1ccc(O)cc1`, the AUC was 271.
The same measure, in the same setting: under `C[C@@H](NC(=O)[C@H](Cc1ccc(O)cc1)NC(=N)N)C(=O)NCC(=O)N[C@@H](Cc1c[nH]c2ccccc12)C(=O)N[C@@H](Cc1ccc(Cl)cc1)C(N)=O` stands 650; under `C[C@@H](NC(=O)[C@@H](N)Cc1ccc(O)cc1)C(=O)NCC(=O)N[C@@H](Cc1c[nH]c2ccccc12)C(=O)N[C@@H](Cc1ccc(Cl)cc1)C(N)=O`, 246.
Take `C[C@@H](NC(=O)[C@@H](N)Cc1ccc(O)cc1)C(=O)NCC(=O)N[C@@H](Cc1c[nH]c2ccccc12)C(=O)N[C@@H](Cc1ccccc1)C(N)=O`: the AUC stood at 336.
With `C[C@@H](NC(=O)[C@H](Cc1ccc(O)cc1)NC(=N)N)C(=O)NCC(=O)N[C@@H](Cc1c[nH]c2ccccc12)C(=O)N[C@@H](Cc1ccccc1)C(N)=O`, the AUC is 1160.

For a further series, the species on record is Rattus norvegicus. Put plainly: Selectivity ratio of Ki from delta opioid receptor in Wistar rat brain membranes to Ki from mu opioid receptor in Wistar rat brain membranes. It is filed as cell membranes.
As to `C[C@@H](NC(=O)[C@H](Cc1ccc(O)cc1)NC(=N)N)C(=O)NCC(=O)N[C@@H](Cc1c[nH]c2ccccc12)C(=O)N[C@@H](Cc1ccc(Cl)cc1)C(N)=O`, the Ratio Ki was 635.
With `C[C@@H](NC(=O)[C@@H](N)Cc1ccc(O)cc1)C(=O)NCC(=O)N[C@@H](Cc1c[nH]c2ccccc12)C(=O)N[C@@H](Cc1ccc(Cl)cc1)C(N)=O`, the Ratio Ki was 528.
As to `C[C@@H](NC(=O)[C@@H](N)Cc1ccc(O)cc1)C(=O)NCC(=O)N[C@@H](Cc1c[nH]c2ccccc12)C(=O)N[C@@H](Cc1ccccc1)C(N)=O`, the Ratio Ki amounted to 305.
With `C[C@@H](NC(=O)[C@H](Cc1ccc(O)cc1)NC(=N)N)C(=O)NCC(=O)N[C@@H](Cc1c[nH]c2ccccc12)C(=O)N[C@@H](Cc1ccccc1)C(N)=O`, the Ratio Ki stood at 2140.

Tested on in a further series: not listed separately
Kind of series: Half life in Kunming mouse plasma at 500 uM by RP-HPLC analysis. The format is ADME, cell-free. In a few lines:
as §3
For `C[C@@H](NC(=O)[C@H](Cc1ccc(O)cc1)NC(=N)N)C(=O)NCC(=O)N[C@@H](Cc1c[nH]c2ccccc12)C(=O)N[C@@H](Cc1ccc(Cl)cc1)C(N)=O`, the half-life at 500 µM came to 4.73 h.
The same measure, in the same setting: under `C[C@@H](NC(=O)[C@@H](N)Cc1ccc(O)cc1)C(=O)NCC(=O)N[C@@H](Cc1c[nH]c2ccccc12)C(=O)N[C@@H](Cc1ccc(Cl)cc1)C(N)=O` stands 2.84 h.
`C[C@@H](NC(=O)[C@@H](N)Cc1ccc(O)cc1)C(=O)NCC(=O)N[C@@H](Cc1c[nH]c2ccccc12)C(=O)N[C@@H](Cc1ccccc1)C(N)=O` registered a half-life at 500 µM of 2.51 h.
Compound `C[C@@H](NC(=O)[C@H](Cc1ccc(O)cc1)NC(=N)N)C(=O)NCC(=O)N[C@@H](Cc1c[nH]c2ccccc12)C(=O)N[C@@H](Cc1ccccc1)C(N)=O` returned a half-life at 500 µM of 4.08 h.

The target in the next series is Mu-type opioid receptor (Rattus norvegicus, UniProt P33535). Put plainly: Displacement of [3H]-DAMGO from mu opioid receptor in Wistar rat brain membranes preincubated for 1 hr measured after 1hr by scintillation counting method. The format is cell membranes, Membrane. In short, it runs like this: as §2
Sequence of Mu-type opioid receptor (P33535 whole entry): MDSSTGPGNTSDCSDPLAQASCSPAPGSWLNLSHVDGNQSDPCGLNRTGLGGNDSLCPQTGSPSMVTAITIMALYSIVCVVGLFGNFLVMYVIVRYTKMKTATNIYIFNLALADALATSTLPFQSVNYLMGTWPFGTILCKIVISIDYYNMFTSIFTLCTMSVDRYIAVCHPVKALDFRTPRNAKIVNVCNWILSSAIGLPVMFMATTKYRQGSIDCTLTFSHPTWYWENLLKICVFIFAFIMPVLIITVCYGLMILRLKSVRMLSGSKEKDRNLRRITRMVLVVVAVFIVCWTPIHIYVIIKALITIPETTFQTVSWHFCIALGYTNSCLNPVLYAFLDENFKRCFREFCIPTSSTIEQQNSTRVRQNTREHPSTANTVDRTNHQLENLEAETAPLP
Take `C[C@@H](NC(=O)[C@H](Cc1ccc(O)cc1)NC(=N)N)C(=O)NCC(=O)N[C@@H](Cc1c[nH]c2ccccc12)C(=O)N[C@@H](Cc1ccc(Cl)cc1)C(N)=O`: the Ki was determined as 3.2 nM.
In the case of `C[C@@H](NC(=O)[C@@H](N)Cc1ccc(O)cc1)C(=O)NCC(=O)N[C@@H](Cc1c[nH]c2ccccc12)C(=O)N[C@@H](Cc1ccc(Cl)cc1)C(N)=O`, the Ki came out at 7.7 nM.
Compound `C[C@@H](NC(=O)[C@@H](N)Cc1ccc(O)cc1)C(=O)NCC(=O)N[C@@H](Cc1c[nH]c2ccccc12)C(=O)N[C@@H](Cc1ccccc1)C(N)=O` displayed a Ki of 13.3 nM.
Regarding `C[C@@H](NC(=O)[C@H](Cc1ccc(O)cc1)NC(=N)N)C(=O)NCC(=O)N[C@@H](Cc1c[nH]c2ccccc12)C(=O)N[C@@H](Cc1ccccc1)C(N)=O`, the Ki was 1.81 nM.

Values taken from ChEMBL document CHEMBL4184138 (Bioorg Med Chem Lett, 2017).
